The nature of the assay: inhibitors of GR-EGFP nuclear translocation, primary screen, dynein cargo transport inhibitor project, imaging, high-content, 3617.4 mouse cells (AID 1381). To be noted: stimulated with dexamethasone, 1 µM. In short, it runs like this:
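Buffer or medium: tet-free medium with charcoal-stripped serum / Also added: dexamethasone agonist, 1.0 µM final, for 30 min / Timing: induction 48 h, compound 1 h, agonist 30 min / Measured by: high-content fluorescence imaging after fixation / Read-out: nuclear-to-cytoplasmic GR-EGFP distribution per well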

Setting [1] is: measured here: cell count per field, at 20 µM.
Where [2] appears, read: measured here: cytoplasmic GR-EGFP intensity, at 20 µM, stronger effect = higher value.
The mark [3] stands for this setting: measured here: nuclear GR-EGFP intensity, at 20 µM, stronger effect = lower value.
[4] abbreviates: measured here: cell count per field, at 50 µM.
Where [5] appears, read: measured here: cytoplasmic GR-EGFP intensity, at 50 µM, stronger effect = higher value.
[6] abbreviates: measured here: nuclear GR-EGFP intensity, at 50 µM, stronger effect = lower value.

The campaign covered roughly 220,000 compounds. About 1,000 (0.45%) were called active.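 The calls were made as follows: active = plate z-score of nuclear minus cytoplasmic receptor signal below a set negative limit, without overly bright fluorescence or cell loss (cut at about -3.5 in these data, passing the limit was not always enough); inactive = the rest, inconclusive results apart.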 Many of the other results were omitted from the sample, so actives are more common in it than they were.

As to `O=C(Nc1ccccc1)OCc1cc(-c2ccc(Cl)cc2)on1`, the z-score is 1.93 (inactive) (at 20 µM, stronger effect = lower value); -1.86 under setting [1]; -0.165 under setting [2]; 1.78 under setting [3].

`CC(Nc1ccccc1)c1cccnc1` (stereo unspecified): the z-score was -0.716 (inactive) (at 20 µM, stronger effect = lower value); 0.0401 under setting [1]; -0.305 under setting [2]; -0.598 under setting [3].

With `Cc1ccc(NC(=O)c2cc(-c3ccc(C)o3)nc3ccccc23)nc1`, the z-score (at 50 µM, stronger effect = lower value) was -3.31 (inactive); the z-score under setting [4] was -0.441; the z-score under setting [5] was 0.617; the z-score under setting [6] is -1.89.

On to `Cc1cc(C(=O)NCCc2ccc(Cl)cc2)n(-c2ccccc2)n1`, for which the z-score is -5.24 (active) (at 20 µM, stronger effect = lower value); -1.31 under setting [1]; 0.343 under setting [2]; -3.12 under setting [3].

With `COc1ccc(CS(=O)/C(Cl)=C(/Cl)C(=O)Nc2ccc(OC)nc2)cc1` (stereo unspecified), the z-score is, setting by setting: (at 20 µM, stronger effect = lower value) -5.17 (active); under setting [1], 0.13; under setting [2], 3.61; under setting [3], -2.19.

`Cc1cc(C)nc(S/C=C/C(=O)c2ccccc2)n1`: the z-score (at 20 µM, stronger effect = lower value) was -5.15 (active); the z-score under setting [1] was 1.04; the z-score under setting [2] was determined as 1.08; the z-score under setting [3] is -2.68.

With `Cc1nn(C)c(Oc2ccccc2)c1[N+](=O)[O-]`, the z-score by setting is: (at 20 µM, stronger effect = lower value) -0.413 (inactive); under setting [1], 0.292; under setting [2], -0.104; under setting [3], 0.119.

With `Nc1ccccc1SC(C[N+](=O)[O-])c1ccccc1` (stereo unspecified), the z-score is, setting by setting: (at 20 µM, stronger effect = lower value) -4.57 (active); under setting [1], -0.167; under setting [2], 2.56; under setting [3], -1.84.

With `S=c1[nH]nc(-c2cccnc2)n1/N=C/C(Cl)=C\c1ccccc1`, the z-score runs as follows: (at 20 µM, stronger effect = lower value) -0.315 (inactive); under setting [1], -1.55; under setting [2], 0.22; under setting [3], 0.116.

Turning to `CCOC(=O)c1cc2c(ccn2C)n1CC(=O)N1CCC(C)CC1`, the z-score runs as follows: (at 50 µM, stronger effect = lower value) -0.704 (inactive); under setting [4], 0.841; under setting [5], -0.262; under setting [6], -1.05.

As for `O=S1(=O)CC/C(=N\Nc2ccc(F)cc2)c2ccsc21`, the z-score by setting is: (at 20 µM, stronger effect = lower value) -0.204 (inactive); under setting [1], -0.257; under setting [2], -0.126; under setting [3], -0.15.

Regarding `O=C(COC(=O)c1ccccc1)Nc1cccc(S(=O)(=O)N2CCOCC2)c1`, the z-score reads like this: (at 20 µM, stronger effect = lower value) 0.599 (inactive); under setting [1], -0.0984; under setting [2], -0.271; under setting [3], 0.704.

Turning to `COc1ccc(/C=N/N=C2/C(=O)Nc3ccccc32)cc1O`, the z-score runs as follows: (at 20 µM, stronger effect = lower value) 0.0879 (inactive); under setting [1], -1.02; under setting [2], 0.671; under setting [3], 0.854.

In the case of `O=C(CCc1nnc(CCCCc2ccccc2)o1)NC(c1cccnc1)C(F)(F)F` (stereo unspecified), the z-score by setting is: (at 20 µM, stronger effect = lower value) -0.699 (inactive); under setting [1], 1.17; under setting [2], -0.266; under setting [3], -0.517.

As to `CC(=O)Nc1ccc(S(=O)(=O)NCC(=O)OCc2cc(=O)oc3ccc4ccccc4c23)cc1`, the z-score reads like this: (at 20 µM, stronger effect = lower value) 0.304 (inactive); under setting [1], -0.781; under setting [2], -0.141; under setting [3], -0.169.

For `O=c1oc(/C=C/c2ccccc2)nc2ccccc12`, the z-score was 1.7 (inactive) (at 20 µM, stronger effect = lower value); -1.1 under setting [1]; -0.0815 under setting [2]; 0.729 under setting [3].

As to `Cc1cccc(-n2cc(CN3CCN(C(=O)c4ncn[nH]4)CC3)c(-c3cccc(F)c3)n2)c1`, the z-score is 0.856 (inactive) (at 20 µM, stronger effect = lower value); -0.858 under setting [1]; -0.164 under setting [2]; 0.386 under setting [3].

`CC(=O)N/C(=C\c1ccc(F)cc1)C(=O)NC(Cc1ccccc1)C(=O)O` (stereo unspecified): the z-score reads like this: (at 20 µM, stronger effect = lower value) -0.458 (inactive); under setting [1], 0.748; under setting [2], -0.217; under setting [3], 0.179.

Regarding `CCCN(c1ccc(C)cc1)c1nc(=O)c2cccnc2s1`, the z-score was 0.0477 (inactive) (at 20 µM, stronger effect = lower value); 0.0213 under setting [1]; -0.295 under setting [2]; 0.0592 under setting [3].

In the case of `CC(=O)Nc1ccccc1OC(=O)N1CCOCC1`, the z-score was -0.424 (inactive) (at 50 µM, stronger effect = lower value); 0.445 under setting [4]; -0.192 under setting [5]; -0.0276 under setting [6].

Regarding `COc1cc(CO)c(C2(CO)CCCC2)cc1OC`, the z-score runs as follows: (at 20 µM, stronger effect = lower value) 0.000321 (inactive); under setting [1], -0.54; under setting [2], -0.145; under setting [3], 0.499.

Turning to `CCN(CC)C(=O)CN(c1cccc([N+](=O)[O-])c1)S(=O)(=O)c1ccccc1`, the z-score is, setting by setting: (at 20 µM, stronger effect = lower value) -0.611 (inactive); under setting [1], 0.944; under setting [2], -0.266; under setting [3], -0.263.

For `C=CS(=O)c1sc(Cl)c(N2CCOCC2)c1[N+](=O)[O-]` (stereo unspecified), the z-score was -5.81 (active) (at 20 µM, stronger effect = lower value); -1.51 under setting [1]; 2.63 under setting [2]; -2.55 under setting [3].

For the compound `O=C(Nc1cccc([N+](=O)[O-])c1)Nc1ccc(Cl)cn1`, the z-score is 0.686 (inactive) (at 20 µM, stronger effect = lower value); -0.334 under setting [1]; -0.0491 under setting [2]; 0.778 under setting [3].

As to `Cn1c(=O)c([N+](=O)[O-])c(Oc2ccccc2)c2ccccc21`, the z-score (at 20 µM, stronger effect = lower value) was -6.51 (active); the z-score under setting [1] was 0.669; the z-score under setting [2] was 1.62; the z-score under setting [3] is -2.76.

`Cc1ccc(OCC(=O)Nc2cccc3c2CCCC3)cc1C`: the z-score is -0.29 (inactive) (at 20 µM, stronger effect = lower value); 0.502 under setting [1]; -0.193 under setting [2]; -0.445 under setting [3].

On to `COc1ccc(NC(=O)/C(Cl)=C(/Cl)S(=O)Cc2ccc(C)cc2)cn1` (stereo unspecified), for which the z-score is, setting by setting: (at 20 µM, stronger effect = lower value) -5.02 (inactive); under setting [1], -1.31; under setting [2], 4.96; under setting [3], -1.87.

Take `CCOc1ccc(C(C)=O)cc1CSc1nnc(-c2ccncc2)n1CCOC`: the z-score (at 20 µM, stronger effect = lower value) is 0.185 (inactive); the z-score under setting [1] is 0.406; the z-score under setting [2] is -0.242; the z-score under setting [3] was 0.523.

`Cc1c(Cl)cccc1NC(=O)CC1SC(=NCC2CCCO2)NC1=O` (stereo unspecified): the z-score (at 20 µM, stronger effect = lower value) was -0.0448 (inactive); the z-score under setting [1] is -0.163; the z-score under setting [2] is -0.258; the z-score under setting [3] is 0.413.

Take `Cc1ccnc(N2CCN(C(=O)CSc3nc4ccccc4nc3N3CCCCC3)CC2)c1`: the z-score was -1.05 (inactive) (at 20 µM, stronger effect = lower value); 0.232 under setting [1]; -0.187 under setting [2]; -0.257 under setting [3].

For the compound `CC(=O)Nc1cccc([N+](=O)[O-])c1`, the z-score was 0.101 (inactive) (at 20 µM, stronger effect = lower value); 0.386 under setting [1]; -0.384 under setting [2]; 0.092 under setting [3].

Take `O=C(NCC1CCCO1)c1cc(-c2ccccc2)nc2ccccc12` (stereo unspecified): the z-score (at 20 µM, stronger effect = lower value) is 0.068 (inactive); the z-score under setting [1] is 0.631; the z-score under setting [2] was -0.236; the z-score under setting [3] is 0.0806.

For `CC1=C/C(=N\S(=O)(=O)c2ccccc2)C(C(C)C)=CC1=O`, the z-score is -0.707 (inactive) (at 20 µM, stronger effect = lower value); -0.217 under setting [1]; -0.313 under setting [2]; 0.209 under setting [3].

As to `COc1ccccc1NC(=O)c1ccc(C)s1`, the z-score was 0.335 (inactive) (at 50 µM, stronger effect = lower value); -0.862 under setting [4]; -0.265 under setting [5]; 0.226 under setting [6].

The values above are taken from PubChem BioAssay AID1381 (University of Pittsburgh Molecular Library Screening Center, 2008).
